Compounds with a hit are over-represented: about 1.8% of the library has one in this group of screens.
PG9 binder: small molecules binding HIV-1 gp120 antibody PG9. inhibition, % at 6.7 µM. 0.43% of 360,000 active. TR-FRET gp120-PG9 antibody binding. AID 624416; in the data active = inhibition above about 8.5%
Rev-erbA mod: modulators of human Rev-erb alpha DNA binding; P20393; Rev-erbα–FITC-DNA binding, fluorescence polarization, 90 min; activity, % at 10 µM; 0.79% of 370,000 active;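 active = activity above about 14%, limit read from the data; passing the limit was not always enough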
Target sequence (P20393 whole entry, looked up): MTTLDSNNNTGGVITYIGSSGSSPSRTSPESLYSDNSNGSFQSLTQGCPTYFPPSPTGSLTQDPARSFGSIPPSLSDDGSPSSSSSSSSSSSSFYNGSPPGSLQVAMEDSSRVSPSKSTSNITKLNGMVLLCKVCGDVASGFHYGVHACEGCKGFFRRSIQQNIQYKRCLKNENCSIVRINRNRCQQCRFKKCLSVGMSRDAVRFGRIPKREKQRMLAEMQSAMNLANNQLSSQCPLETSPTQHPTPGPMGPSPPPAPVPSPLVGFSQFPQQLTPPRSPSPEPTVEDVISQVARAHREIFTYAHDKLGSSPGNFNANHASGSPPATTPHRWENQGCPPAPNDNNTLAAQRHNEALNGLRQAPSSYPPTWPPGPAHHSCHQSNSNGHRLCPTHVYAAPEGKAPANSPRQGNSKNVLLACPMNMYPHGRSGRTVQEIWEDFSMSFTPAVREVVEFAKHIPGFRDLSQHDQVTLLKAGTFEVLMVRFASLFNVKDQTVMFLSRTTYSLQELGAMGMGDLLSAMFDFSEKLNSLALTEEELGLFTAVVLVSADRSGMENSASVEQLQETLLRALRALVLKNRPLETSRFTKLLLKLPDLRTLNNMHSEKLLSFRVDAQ
GalR3 antagonist: antagonists of human GalR3. inhibition, % at 3 µM. O60755. 0.44% of 360,000 active. HEK293 GalR3-CNG cAMP membrane potential fluorescence; galR3 body fused to GalR1 C-terminus. AID 651719;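 active = inhibition above the screen-wide average plus 3 SD, cut at about 13% in these data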;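 also: forskolin and galanin both at EC90 stimulate the cells; cAMP rise reported by CNG channel membrane potential dye signal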
NR2E3 ag-1: agonists of human nuclear receptor NR2E3 | GST-NR2E3/biotin-RetCOR TR-FRET, 1536-well | inhibition of corepressor binding, % at 4.78 µM | 0.12% of 320,000 active | Q9Y5X4;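 active = percent inhibition above the cutoff of mean plus 3 SD of all tested compounds, set per screening campaign, cut at about 20% in these data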
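Format: 1536-well format; test system: GST-NR2E3 and biotin-RetCOR proteins; read-out basis: percent inhibition of TR-FRET ratio; timing: 5 h incubation at 4 °C; detection: time-resolved FRET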
NR2E3 ag-2: activates human NR2E3 receptor; CHO-S Gal4-NCOR/VP16-NR2E3 two-hybrid, luciferase; inhibition of corepressor binding, % at 3.98 µM; 0.35% of 360,000 active; AID 602229;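 active = inhibition above the mean of all tested compounds plus 3 SD, cut at about 70% in these data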;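 also: higher means lower luciferase signal from less NR2E3 corepressor binding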
NR2E3 ag confirm: NR2E3 agonism confirmed in two-hybrid assay; shares compounds with NR2E3 ag-2; CHO-S mammalian two-hybrid NR2E3-NCOR, luciferase luminescence; inhibition, % at 3.98 µM; 51% of 2,300 active; AID 624378;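 active = average inhibition above a cutoff equal to the mean inhibition of all tested compounds plus one SD, cut at about 70% in these data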
VP16 counter: reduces GAL4-VP16 reporter signal in NR2E3 counterscreen; shares compounds with NR2E3 ag-2; CHO-S GAL4-VP16 luciferase reporter, luminescence; inhibition, % at 3.98 µM; 29% of 2,300 active;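 active = mean inhibition above a cutoff equal to the average over all tested compounds plus one standard deviation, cut at about 70% in these data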;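 also: luciferase from a UAS reporter driven by GAL4-VP16 transactivation; higher means less reporter light so more repression of VP16 activity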
Of the large screens only hits and unclear results are named; the others gave an inactive call (follow-up assays come after a bar, where shown).

Cc1ccc(NS(=O)(=O)c2ccc(-c3coc(C)n3)cc2)c(Br)c1	none | NR2E3 ag confirm inactive | VP16 counter inactive
Cc1ccc(Nc2nccc(N(C)c3ccc4c(C)n(C)nc4c3)n2)cc1S(N)(=O)=O	none (no result: PG9 binder, GalR3 antagonist, NR2E3 ag-1, NR2E3 ag-2)
CCCCOc1ncnc2c1[nH]c1ccccc12	NR2E3 ag-2 78.8 | NR2E3 ag confirm 92.4 | VP16 counter inactive
COc1ccc(CNC(=O)COC(=O)c2n[nH]c3ccccc23)cc1	none
COc1nc(-c2ccccc2)ccc1-c1noc(-c2ccccc2)n1	none
CCOC(=O)N1CCC(NC(=O)c2ccc3c(c2)N(Cc2ccc(F)cc2)CCS3)CC1	none
CCOC(=O)N1CCN(C(=O)C[C@H]2C[C@@]3(C(=O)OC)C(=C[C@H](COCc4ccccc4)O[C@@H]3C)N(CCc3ccc(OC)c(OC)c3)C2=O)CC1	none (no result: PG9 binder, GalR3 antagonist, NR2E3 ag-1, NR2E3 ag-2)
C[C@@H](C(=O)Nc1ccc2c(c1)OCCO2)n1c(=O)[nH]c2ccccc2c1=O	none | NR2E3 ag confirm inactive | VP16 counter inactive
COC(=O)C1=C(C)N(Cc2ccccc2)C(=NCCc2c[nH]c3ccccc23)N[C@H]1c1ccccc1	none (no result: PG9 binder, Rev-erbA mod, GalR3 antagonist, NR2E3 ag-1)
Cc1cc(Cl)c(S(=O)(=O)N2CCN(c3ccc(F)cc3)CC2)cc1OCC(N)=O	none
OC(Cc1ccnc2ccccc12)C(Cl)(Cl)Cl (centres undefined)	none (no result: NR2E3 ag-1) | NR2E3 ag confirm inactive | VP16 counter inactive
O=C(c1cc(COc2ccc3ncccc3c2)on1)N1CCCCCC1	GalR3 antagonist 41, NR2E3 ag-2 71 | NR2E3 ag confirm 95 | VP16 counter 76
CN(CC(=O)Nc1ccc(F)c(F)c1)S(=O)(=O)c1cccs1	none
FC(F)(F)c1ccc(Cn2ccc3ccc(-c4ccc5ccn(Cc6ccccc6)c5c4)cc32)cc1	none (no result: PG9 binder, GalR3 antagonist, NR2E3 ag-1, NR2E3 ag-2)
CC(=O)N1CC(C)Sc2ccc(S(=O)(=O)NCCc3cccc(C)c3)cc21 (centres undefined)	NR2E3 ag-2 79 | NR2E3 ag confirm 77 | VP16 counter inactive
CCCCOc1ccc(CONS(=O)(=O)c2ccc(NC(C)=O)cc2)cc1Cl	none | NR2E3 ag confirm 81 | VP16 counter inactive
COc1cc(/C=C2\SC(=S)N(NC(=O)c3ccccc3O)C2=O)ccc1O	none
O=S(=O)(c1ccc2c(c1)C(O)c1ccccc1CC2)C(F)(F)F (centres undefined)	none | NR2E3 ag confirm inactive | VP16 counter inactive
O=C(Nc1ccc(F)cc1)Nc1cc(OCC(F)(F)F)cc(OCC(F)(F)F)c1	none | NR2E3 ag confirm 97.6 | VP16 counter 85.1
CCCCCCCCCC(=O)OC1(c2ccc(Cl)cc2)CCN(CCCC(=O)c2ccc(F)cc2)CC1	none (no result: PG9 binder, GalR3 antagonist, NR2E3 ag-1, NR2E3 ag-2)
COc1ccc(N2CCN(S(=O)(=O)c3ccc4c(c3)NC(=O)CS4)CC2)cc1	none
O=C(Nc1ccccc1F)O[C@@H]1CC[C@@]23CCCN2C(=O)CCC[C@H]3C1	none (no result: PG9 binder, GalR3 antagonist, NR2E3 ag-1, NR2E3 ag-2)
O=C(NCCc1ccccc1)OCc1cn(Cc2ccc(F)cc2)nn1	none (no result: PG9 binder, GalR3 antagonist, NR2E3 ag-1, NR2E3 ag-2)
C/C(CC(C)(C)C1CCCCC1)=N\NC(N)=S	NR2E3 ag-2 81 | NR2E3 ag confirm inactive | VP16 counter inactive
O=C(c1ccccc1)N1CCC(c2nc(-c3ccc(S(=O)(=O)NCC4CCCO4)cc3)no2)CC1 (centres undefined)	none
CCCN1CCCc2ccccc21	none
O=C(CSc1nnc(-c2ccco2)n1Cc1ccco1)c1ccc([N+](=O)[O-])cc1	none (no result: PG9 binder, GalR3 antagonist, NR2E3 ag-1, NR2E3 ag-2)
CCc1ccc(NCc2ccc(OC)c(Cn3ccnc3)c2)cc1	none | NR2E3 ag confirm inactive | VP16 counter inactive
CN(C)C(=S)N=c1ssc(=S)n1Cc1ccccc1	NR2E3 ag-2 90 (no result: NR2E3 ag-1) | NR2E3 ag confirm inactive | VP16 counter inactive
OC(c1ccc(Cl)c(F)c1)c1ncc(-c2ccc(F)cc2)[nH]1 (centres undefined)	NR2E3 ag-2 80 (no result: NR2E3 ag-1) | NR2E3 ag confirm 78 | VP16 counter inactive
Cc1ccc2nc(C)c(CN3CCN(c4ccc([N+](=O)[O-])cc4Cl)CC3)n2c1	NR2E3 ag-2 104.2 | NR2E3 ag confirm 95.2 | VP16 counter 84.2
COC(=O)COc1ccc(NC(=O)Cn2nc(-c3ccccc3)c3ccccc3c2=O)cc1	none
Cc1cccc(N2CCN(S(=O)(=O)c3ccc4c(c3)CC(C)N4C(=O)C3CC3)CC2)c1C (centres undefined)	none | NR2E3 ag confirm inactive | VP16 counter inactive
CCC(=O)N1CCC(C(=O)NC2CCCc3ccccc32)CC1 (centres undefined)	none (no result: PG9 binder, GalR3 antagonist, NR2E3 ag-1, NR2E3 ag-2)
O=Cc1ccccc1C=O	none (no result: PG9 binder, GalR3 antagonist, NR2E3 ag-1, NR2E3 ag-2)
CC(=O)N1c2ccc(S(=O)(=O)N3CCC(C(=O)N4CCN(c5cc(Cl)ccc5C)CC4)CC3)cc2CC1C (centres undefined)	NR2E3 ag-2 87 | NR2E3 ag confirm 90 | VP16 counter 78
CC(=O)N1CCc2cc(S(=O)(=O)NCc3ccc(C)cc3)ccc21	none | NR2E3 ag confirm inactive | VP16 counter inactive
S=c1[nH]nc(-c2n[nH]c3c2CCC3)n1N=Cc1ccc(OCc2ccccc2)cc1	none (no result: PG9 binder, GalR3 antagonist, NR2E3 ag-1, NR2E3 ag-2)
COc1ccccc1C(=O)N1CCN(CCNC(=O)C(=O)Nc2ccc(Br)c(C)c2)CC1	none | NR2E3 ag confirm inactive | VP16 counter inactive
Nc1nc2n[nH]nc2c(=O)[nH]1	NR2E3 ag-2 81.1 | NR2E3 ag confirm inactive | VP16 counter inactive
Cc1ccc(NC(=S)N=Nc2c(O)[nH]c3ccccc23)cc1	none | NR2E3 ag confirm inactive | VP16 counter inactive
O=C(CNS(=O)(=O)c1cccc2ccccc12)N1CCN(c2ncccn2)CC1	none (no result: PG9 binder, GalR3 antagonist, NR2E3 ag-1, NR2E3 ag-2)
Fc1cccc(CNc2ncnc3cc(Cl)ccc23)c1F	NR2E3 ag-2 83 | NR2E3 ag confirm inactive | VP16 counter inactive
O=C(CN1C(=O)c2ccccc2S1(=O)=O)c1ccc(F)cc1	none
COc1cc(C(=O)N(Cc2ccco2)Cc2cc3ccccc3[nH]c2=O)cc(OC)c1OC	none
CCCc1ccc(C(C)NC(=S)NCc2ccc(F)cc2)cc1 (centres undefined)	NR2E3 ag-2 77 | NR2E3 ag confirm inactive | VP16 counter inactive
CCn1c(Cl)c(C=O)s/c1=N\S(=O)(=O)c1ccccc1	none | NR2E3 ag confirm inactive | VP16 counter inactive
COc1ccc(OC)c(C2C=C(C34CC5CC(CC(C5)C3)C4)NC(=S)N2)c1 (centres undefined)	none | NR2E3 ag confirm inactive | VP16 counter inactive
Cc1cc(NNC(=O)c2cccc(C(F)(F)F)c2)nc2c1c(C)nn2C	none | NR2E3 ag confirm 87 | VP16 counter inactive
C/C(C=NNC(=O)c1cc(-c2ccc(Cl)cc2)n[nH]1)=C\c1ccccc1	none (no result: PG9 binder, GalR3 antagonist, NR2E3 ag-1, NR2E3 ag-2)
CCOc1ccc(-c2nc(CSCC(=O)N3CCN(c4cccc(OC)c4)CC3)c(C)o2)cc1	none (no result: GalR3 antagonist) | NR2E3 ag confirm 78.2 | VP16 counter inactive
CCC(=O)Nc1nc(CC(=O)Nc2ccccc2OC)cs1	none

Assay outcomes deposited in PubChem by several laboratories.
